Source: ChEMBL document CHEMBL3421632, “Rational design of triazololipopeptides analogs of kisspeptin inducing a long-lasting increase of gonadotropins” (J Med Chem, 2015)
The source made the active and inactive calls. The calls are words filed in the database; no cut-off is given here. *1 amine or outer side, *2 acyl side, *3 side chain or, on linkers, in order; H or OH if unused. Where a SMILES comes first, the peptide text is derived from it. Side-chain parts run from the residue outwards. [ ]: non-standard residue; d: D form. The star is where a group is joined. Glyψ(1,4-Tz)Leu = CC(C)C[C@@H](C(=O)[*:2])n1cc(CN[*:1])nn1; γGlu = O=C(O)[C@H](CCC(=O)[*:2])N[*:1]; Palmitoyl = CCCCCCCCCCCCCCCC(=O)*; azaGly = NNC(=O)O

Columns and labels:
[1] = target: T1, KiSS-1 receptor (Homo sapiens, UniProt Q969F8); experiment: Agonist activity at human wild-type KISS1R expressed in HEK293 cells assessed as induction of intracellular Ca2+ mobilization after 30 mins by Fluo4 NW Ca2+ assay; format: functional, cell-based
Method in brief: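 HEK293 stably expressing HA-tagged wild-type human KISS1R, plated 40 000 cells/well 48 h prior. Loaded with Fluo4 NW dye 30 min at 37 °C plus 30 min at rt. Basal read 5× at 7 s intervals, compound added (final 1 pM–1 μM), Ca2+ followed 7 min. Mean basal subtracted, AUC plotted against concentration, sigmoid fit gives EC50. Nontransfected HEK293 served as control.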

[2] = test system: Ovis aries; experiment: Increase in total plasma LH level in anoestrus Ile-de-France ewe at 5 nmol, iv by radioimmunoassay; format: functional, organism-based
Method in brief: (§1)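 Intact acyclic anoestrous Ile-de-France ewes (3–5 y, 55–70 kg), jugular catheter placed the day before. Single iv bolus of 1–15 nmol/ewe. Basal LH taken every 10 min for 30 min, then every 10 min for 2 h, every 20 min for 4 h, then hourly. Plasma LH by RIA (1051-CY-LH standard, sensitivity 0.1 ng/mL). Peak, duration and AUC derived; mean ± SEM, N = 4–6.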

[3] = target: Neuropeptide FF receptor 1 (Homo sapiens, UniProt Q9GZQ6); experiment: Agonist activity at human NPFF1R expressed in CHO cells assessed as effect on forskolin-induced cAMP accumulation after 15 mins by luminescence based assay; format: functional, cell-based
Method in brief: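 CHO cells stably expressing hNPFF1R (Gαi-coupled), transfected with GloSensor; seeded 30 000 cells/well 24 h before, PBS-washed twice, loaded with GloSensor cAMP reagent 2 h. Compound added, luminescence read 15 min, then 300 nM forskolin + 0.25 mM IBMX added and read a further 120 min. Signal AUC plotted against concentration, sigmoid fit for EC50.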

[4] = test system: Ovis aries; experiment: Increase in maximal amplitude of plasma LH level in anoestrus Ile-de-France ewe at 1 to 15 nmol, iv by radioimmunoassay; format: functional, organism-based; method in brief: as §1
[5] = test system: Ovis aries; experiment: Increase in total plasma LH level in anoestrus Ile-de-France ewe at 1 to 15 nmol, iv by radioimmunoassay; format: functional, organism-based; method in brief: as §1
[6] = test system: Ovis aries; experiment: Increase in maximal amplitude of plasma LH level in anoestrus Ile-de-France ewe at 5 nmol, iv by radioimmunoassay (reference value: 0.4 +/- 0.2 ng/ml); format: functional; method in brief: as §1
[7] = test system: Ovis aries; experiment: Increase in time duration of increase of plasma LH level in anoestrus Ile-de-France ewe at 1 to 15 nmol, iv by radioimmunoassay; format: functional, organism-based; method in brief: as §1
[8] = target: T1, KiSS-1 receptor; experiment: Potency index, ratio of EC50 for KP10 to EC50 for compound for agonist activity at human wild-type KISS1R expressed in HEK293 cells assessed as induction of intracellular Ca2+ mobilization after 30 mins by Fluo4 NW Ca2+ assay; format: functional, cell-based
Method in brief: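 Ratio of KP10 EC50 to analog EC50, both measured by Fluo4 NW Ca2+ mobilization in HEK293 cells stably expressing HA-tagged human KISS1R. AUC from 7 min of monitoring, concentrations 1 pM–1 μM, sigmoid fit.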

[9] = organism: Homo sapiens; experiment: Selectivity index, ratio of EC50 for human NPFF1R to EC50 for human wild-type KISS1R
[10] = Stability in Ile-de-France ewe serum assessed as intact compound level at 50 uM incubated for 6 hrs by HPLC method; format: ADME, cell-free, Ovis aries; conditions: female, sheep, read-out: Stability
Method in brief: (§2)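 Ile-de-France ewe serum, stored at −20 °C and preheated 30 min at 39 °C. Peptide at 50 μM final, with L-phenylalaninol internal calibrator, incubated at 39 °C. Proteins precipitated with MeCN and spun; supernatant run on RP-HPLC (2–52% MeCN/0.1% TFA over 5 min, UV 214 nm, plus MS). Intact peak given as % of t = 0 area; five independent experiments.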

[11] = test system: Ovis aries; experiment: Increase in duration of increase of plasma LH level in anoestrus Ile-de-France ewe at 5 nmol, iv by radioimmunoassay; format: functional; method in brief: as §1
[12] = Drug metabolism in Ile-de-France ewe serum assessed as cleavage at C and N-termini of azaGly bond at 50 uM incubated for 6 hrs by LC-MS method; format: ADME, cell-free, Ovis aries; conditions: sheep
[13] = Drug metabolism in Ile-de-France ewe serum treated with 50 uM Ac-Tyr-Asn-Trp-Asn-Ser-Phe-azaGly-Leu-Arg-Tyr-NH2 assessed as retention time incubated for 6 hrs by LC-MS method; format: ADME, cell-free, Ovis aries; conditions: sheep
[14] = test system: Ovis aries; experiment: Increase in maximal amplitude of plasma LH level in anoestrus Ile-de-France ewe at 5 nmol, iv by radioimmunoassay (reference value: 0.6 +/- 0.5 ng/ml); format: functional; method in brief: as §1
[15] = Stability in Ile-de-France ewe serum assessed as intact compound level at 50 uM incubated for 1 hr by HPLC method; format: ADME, cell-free, Ovis aries; conditions: sheep, BLD = below limit of detection; method in brief: as §2

T1 sequence (Q969F8 whole entry): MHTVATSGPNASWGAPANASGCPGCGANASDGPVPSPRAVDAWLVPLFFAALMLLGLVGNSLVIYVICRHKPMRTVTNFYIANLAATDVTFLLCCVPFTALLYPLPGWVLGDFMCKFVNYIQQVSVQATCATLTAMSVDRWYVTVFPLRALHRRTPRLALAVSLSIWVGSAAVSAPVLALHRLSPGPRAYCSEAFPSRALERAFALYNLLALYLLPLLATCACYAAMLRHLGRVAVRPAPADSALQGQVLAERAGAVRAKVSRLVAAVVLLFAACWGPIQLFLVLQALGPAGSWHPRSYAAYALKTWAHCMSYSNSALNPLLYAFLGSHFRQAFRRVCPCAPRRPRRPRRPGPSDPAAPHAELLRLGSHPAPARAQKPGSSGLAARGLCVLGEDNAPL
Neuropeptide FF receptor 1, sequence (Q9GZQ6 whole entry): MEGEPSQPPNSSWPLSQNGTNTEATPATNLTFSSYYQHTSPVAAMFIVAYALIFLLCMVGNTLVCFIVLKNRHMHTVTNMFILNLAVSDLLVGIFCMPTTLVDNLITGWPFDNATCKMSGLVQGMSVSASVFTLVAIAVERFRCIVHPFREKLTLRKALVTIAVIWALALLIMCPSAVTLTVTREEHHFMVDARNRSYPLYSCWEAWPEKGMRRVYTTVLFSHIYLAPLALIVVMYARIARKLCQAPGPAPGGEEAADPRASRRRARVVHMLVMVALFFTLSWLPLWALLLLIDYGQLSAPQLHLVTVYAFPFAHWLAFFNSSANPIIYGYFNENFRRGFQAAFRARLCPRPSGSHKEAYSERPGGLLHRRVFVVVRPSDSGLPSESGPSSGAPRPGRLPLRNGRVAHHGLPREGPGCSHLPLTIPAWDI

Work on Ac-YNWNK(Ac)FGLRY-NH2 yielded an EC50 [1] of 7.2 nM.

In the case of CC(=O)N[C@@H](Cc1ccc(O)cc1)C(=O)N[C@@H](CC(N)=O)C(=O)N[C@@H](Cc1c[nH]c2ccccc12)C(=O)N[C@@H](CC(N)=O)C(=O)N[C@@H](CO)C(=O)N[C@@H](Cc1ccccc1)C(=O)NCc1cn([C@@H](CC(C)C)C(=O)N[C@@H](CCCNC(=N)N)C(=O)N[C@@H](Cc2ccc(O)cc2)C(N)=O)nn1 (Ac-YNWNSF[Glyψ(1,4-Tz)Leu]RY-NH2), the Activity [2] is reported as “Active”, the EC50 [3] is reported as over 5 µM and the Activity [4] is reported as “Active”. For the same compound, the Activity [5] was “Active”, the Activity [6] was 5.4 ng/mL and the Activity [7] was “Active”. It also gave a Ratio EC50 [8] of 30, an EC50 [1] of 0.07 nM and a Ratio EC50 [9] of over 10000. The remaining at 6 h, 50 µM [10] was 40.8% and the “fold change (FC)” value [11] was over 2.

With CC(=O)N[C@@H](Cc1ccc(O)cc1)C(=O)N[C@@H](CC(N)=O)C(=O)N[C@@H](Cc1c[nH]c2ccccc12)C(=O)N[C@@H](CC(N)=O)C(=O)N[C@@H](CO)C(=O)N[C@@H](Cc1ccccc1)C(=O)NNC(=O)N[C@@H](CC(C)C)C(=O)N[C@@H](CCCNC(=N)N)C(=O)N[C@@H](Cc1ccc(O)cc1)C(N)=O (Ac-YNWNSF[azaGly]LRY-NH2) the EC50 [1] was 0.006 nM, the remaining at 6 h, 50 µM [10] was 8.4% and the Drug metabolism [12] was “metabolite_detected”.

For Ac-YNK(Ac)NSFGLRY-NH2, the EC50 [1] was 0.08 nM.

Work on CCCCCCCCCCCCCCCC(=O)N[C@@H](CCC(=O)NCCCC[C@H](NC(=O)[C@H](CC(N)=O)NC(=O)[C@H](Cc1ccc(O)cc1)NC(C)=O)C(=O)N[C@@H](CC(N)=O)C(=O)N[C@@H](CO)C(=O)N[C@@H](Cc1ccccc1)C(=O)NCC(=O)N[C@@H](CC(C)C)C(=O)N[C@@H](CCCNC(=N)N)C(=O)N[C@@H](Cc1ccc(O)cc1)C(N)=O)C(=O)O (Ac-YNK([γGlu-Palmitoyl])NSFGLRY-NH2) yielded an EC50 [1] of 24.4 nM.

Ac-YNWNSF-OH gave a Retention_time [13] of 9.51 min.

With Ac-YNWNSFGLRY-NH2 the Activity [2] was “Active”, the EC50 [3] was over 5 µM and the EC50 [1] was 0.07 nM. For the same compound, the Ratio EC50 [9] was over 10000, the remaining at 6 h, 50 µM [10] was 2.6% and the Activity [14] was 3.9 ng/mL. The Activity [11] was “Active”.

For CC(=O)N[C@@H](Cc1ccc(O)cc1)C(=O)N[C@@H](CC(N)=O)C(=O)N[C@@H](Cc1c[nH]c2ccccc12)C(=O)N[C@@H](CC(N)=O)C(=O)N[C@@H](CO)C(=O)N[C@@H](Cc1ccccc1)c1cn(Cc2cn([C@@H](CC(C)C)C(=O)N[C@@H](CCCNC(=N)N)C(=O)N[C@@H](Cc3ccc(O)cc3)C(N)=O)nn2)nn1, the EC50 [1] was 120 nM and the remaining at 6 h, 50 µM [10] was 50.7%.

With H-YNWNSFGLRY-NH2 the Stability [15] was “BLD”, the EC50 [1] was 2.5 nM and the Activity [14] was 3.3 ng/mL.

In the case of CC(C)C[C@H](N)C(=O)N[C@@H](CCCNC(=N)N)C(=O)N[C@@H](Cc1ccc(O)cc1)C(N)=O (H-Leu-Arg-Tyr-NH2), the Retention_time [13] is reported as 7.57 min.
